OX1R antag-1: human HCRTR1 antagonism; O43613; CHO/OX1R cells, Fluo-8 calcium fluorescence, orexin A; inhibition, % at 5 µM; 330,000 compounds, 0.43% hits;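 active = inhibition above its plate's threshold, mean inhibition of all tested compounds on the plate plus 3 SD, cut at about 37% in these data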;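 also: 0% = orexin A challenge wells and 100% = SB-334867-A antagonist wells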
TAAR1 ag: agonists of human TAAR1; CHO RD-HGA16 TAAR1, Fluo-8 calcium fluorescence; vehicle wells 0%, saturating PEA agonist 100%; activation, % at 3 µM; AID 624467; Q96RJ0; 360,000 compounds, 0.99% hits;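 active = activation above the mean activation of all test compounds in the run plus 3 SD, cut at about 38% in these data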
Target sequence (Q96RJ0 whole entry, looked up): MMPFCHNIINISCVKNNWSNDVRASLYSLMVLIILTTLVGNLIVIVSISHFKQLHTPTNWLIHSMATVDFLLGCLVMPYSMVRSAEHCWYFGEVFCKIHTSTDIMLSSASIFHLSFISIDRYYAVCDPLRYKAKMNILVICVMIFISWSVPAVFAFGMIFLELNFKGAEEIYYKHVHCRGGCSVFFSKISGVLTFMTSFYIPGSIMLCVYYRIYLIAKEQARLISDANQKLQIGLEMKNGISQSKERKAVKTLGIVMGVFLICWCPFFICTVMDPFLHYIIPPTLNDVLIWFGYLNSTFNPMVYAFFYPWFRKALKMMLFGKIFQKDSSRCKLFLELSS
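Assay system – CHO-derived RD-HGA16 cells with stable Gα16 and human TAAR1 · Compound dosing – one-point dosing at 3 µM (nominal) · Incubation – 17-24 h seeding, 75 min 37 °C dye, 30 min RT · Measured by – kinetic Fluo-8 calcium fluorescence · Control set – DMSO vehicle as 0%, PEA at EC100 as 100% · Repeats – single well for each compound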
GalR3 antagonist: blocks the human galanin receptor 3. O60755. HEK293 GalR3-CNG cAMP membrane potential fluorescence; galR3 body fused to GalR1 C-terminus. inhibition, % at 3 µM. 360,000 compounds, 0.44% hits;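 active = inhibition above the screen-wide average plus 3 SD, cut at about 13% in these data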;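 also: forskolin and galanin both at EC90 stimulate the cells; cAMP rise reported by CNG channel membrane potential dye signal; 0% = forskolin plus galanin with DMSO and 100% = forskolin alone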
Target sequence (O60755 1-299 limits assumed): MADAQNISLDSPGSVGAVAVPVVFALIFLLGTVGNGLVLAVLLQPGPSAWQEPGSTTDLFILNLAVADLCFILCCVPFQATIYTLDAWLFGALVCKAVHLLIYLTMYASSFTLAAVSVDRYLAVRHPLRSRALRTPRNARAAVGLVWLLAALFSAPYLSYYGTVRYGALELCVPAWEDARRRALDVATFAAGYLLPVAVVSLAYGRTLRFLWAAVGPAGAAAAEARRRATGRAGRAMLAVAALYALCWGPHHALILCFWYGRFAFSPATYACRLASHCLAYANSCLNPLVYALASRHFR
CHO parental Ca: counter-screen: ATP calcium response change in parental CHO cells; 330,000 compounds, 0.63% hits; parental CHO-K1, ATP-induced calcium, Fluo-8 fluorescence; inhibition, % at 5.6 µM;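 active = inhibition above that plate's mean sample inhibition plus 3 SD, cut at about 26% in these data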;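 also: 0% = ATP-challenged DMSO wells and 100% = DMSO wells without ATP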
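Test system: untransfected parental CHO cell line; also added: ATP stimulus; dosing: 5.6 µM, single dose; signal: calcium-sensitive Fluo-8 fluorescence; measure: percent inhibition of ATP-evoked calcium rise, normalized to controls; benchmarks: low control ATP plus DMSO, high control DMSO only; replication: one well per compound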
TAAR1 antagonist: human TAAR1 antagonism; inhibition, % at 3 µM; Q96RJ0; 360,000 compounds, 1.5% hits; CHO RD-HGA16 TAAR1, Fluo-8 calcium fluorescence, antagonist;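 active = inhibition above a per-plate cutoff, the mean inhibition of test compounds on that plate plus 3 SD, cut at about 49% in these data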;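 also: 0% = DMSO plus EC80 beta-PEA response and 100% = DMSO alone without agonist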
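test system = CHO RD-HGA16 cells bearing hTAAR1 | replication = singlicate | controls = DMSO-only wells and EC80 β-PEA-stimulated wells | reagent = EC80 β-phenethylamine stimulus | read-out basis = percent inhibition of PEA-evoked calcium signal, max/basal emission ratio | schedule = seeding 17-24 h prior, 75-min 37 °C, 30-min RT dye loading | signal = kinetic Fluo-8 calcium fluorescence measurement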
OX1R antag-2: blocks the human orexin 1 receptor | O43613 | inhibition, % at 6.6 µM | 330,000 compounds, 1.8% hits | OX1R-expressing cells, FRET antagonist read-out | AID 485270; in the data active = inhibition mostly above about 38%, no sharp cut-off; inactive = mostly below about 40%;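 also: 0% = agonist challenge alone and 100% = reference antagonist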
Starred values were filed as active, the others as inactive; nt = not tested or not shown. Sampled rows, rich in hits. Any-hit rate of the full collection: about 4.3%.

SMILES	OX1R antag-1	TAAR1 ag	GalR3 antagonist	CHO parental Ca	TAAR1 antagonist	OX1R antag-2
O=C(Cn1cnc2c(NCc3ccccc3)ncnc21)NCCc1cc2ccccc2[nH]1	13	3	-6	-2	12	34*
CN=C(C[N+](=O)[O-])NCCSCc1ccc(CN(C)C)o1	-6	0	3	-4	-8	3
COc1ccc(C(CNC(=O)CN(C)S(=O)(=O)c2ccc(C)cc2)N2CCCC2)cc1 (stereo not drawn)	-11	4	-1	-30	-19	6
O=C(Nc1ccncc1)Nc1ccc(F)c(Cl)c1	21	49*	-2	23	19	20
CC1CCN(c2ccc3c(c2)S(=O)(=O)c2cccc(C(=O)NC[C@@H]4CCCO4)c2C3=O)CC1	-5	31	-3	-15	60*	41
CCCOC(=O)c1cccc(NC(=O)COc2ccc([N+](=O)[O-])cc2)c1	24	-1	3	32*	20	34
COc1cc(-c2noc(C)c2C#CCO)cc(OC)c1OC	-2	5	0	-8	-15	15
O=C(C1CCC(CNS(=O)(=O)c2cccc3nsnc23)CC1)N1CCN(c2ccccn2)CC1 (stereo not drawn)	-11	3	-4	2	5	50
O=C1c2cccc3c(N4CCCCC4)ccc(c23)C(=O)N1c1ccc(O)cc1	32	59*	-2	28	41	10
O=C(Nc1ccc(S(=O)(=O)N2CCOCC2)cc1)c1ccc(CN2CCc3ccccc3C2)cc1	69*	nt	nt	51*	nt	47
CCCNC(=O)/C(C#N)=C1\N=C(NC(=O)c2cccs2)c2ccccc21	3	1	2	-2	-31	16
Cc1ccccc1CCNC(=O)CCn1ccc2cc(S(=O)(=O)N3CCCC3)ccc21	-20	44*	-5	-23	-3	8
CCC(C)c1ccc(C(C)NC(=S)NCc2ccc(F)cc2)cc1 (stereo not drawn)	9	7	-4	18	37	14
CC(C)c1ccccc1NC(=O)COC(=O)c1c2c(nc3ccccc13)CCN(Cc1ccccc1)C2	-41	12	-3	-25	59*	34
CC(=O)NC(=S)Nc1ccc(NC(=S)NC(=O)c2cccs2)cc1	-18	0	0	-10	-16	4
N#C/C(=C\C=C\c1ccccc1)C(=O)Nc1ccccc1	-19	26	-6	-18	33	16
CC(=O)NCc1ccc(-c2nc3ccccc3s2)cc1	-14	15	-5	-21	8	16
Oc1[nH]c(=S)sc1/C=C1\C(c2ccccc2)=Nc2ccccc21	23	2	-3	18	4	76*
COc1cccc(C(=O)N[C@@H](Cc2cccnc2)C(=O)N2CCC[C@H]2C(=O)NC2CCCC2)c1	nt	0	-7	nt	0	nt
O=C(Cc1ccccc1)NCC(=O)N/N=C/c1ccc(C(=O)O)cc1	-18	0	-5	-4	-19	1
CC(C)(C)OC(=O)N(Cc1ccccc1)Cc1ccc(OCc2cccc(NC(=O)C3CC3)c2)cc1	nt	2	-6	nt	53*	nt
CN(C)S(=O)(=O)N1CCN(CC(O)COc2ccc3cc(Br)ccc3c2)CC1 (stereo not drawn)	11	17	-2	40*	15	8
COCCN(C(=O)c1sc2ccccc2c1Cl)c1c(N)n(CC(C)C)c(=O)[nH]c1=O	-18	7	-1	-14	2	7
Nc1nc(N)c2cc(Sc3cccc(C(F)(F)F)c3)ccc2n1	nt	36	-8	nt	-5	nt
COc1ccc(NC(=O)c2cc(S(=O)(=O)N3CCCCC3)ccc2C)cc1S(=O)(=O)N1CCOCC1	nt	1	-4	nt	7	nt
SMILES	OX1R antag-1	TAAR1 ag	GalR3 antagonist	CHO parental Ca	TAAR1 antagonist	OX1R antag-2
O=[N+]([O-])c1ccc(-c2csc3[n+]2CCS3)cc1	-20	17	-2	-13	6	74*
Cc1ccc(-n2nnnc2SCC(=O)Nc2ccc(N3CCN(C)CC3)cc2)c(C)c1	-6	16	-7	-8	6	30
CCOc1ccc(NC(=O)C2CCCN(S(C)(=O)=O)C2)cc1 (stereo not drawn)	-2	5	-7	1	5	5
N#Cc1c(-c2ccccc2)nc(-c2ccccc2)[nH]c1=O	-13	6	-1	-16	-19	20
CCCCc1c(-c2ccccc2OC)ncn1Cc1ccc(Br)cc1	nt	2	-7	nt	27	nt
N=c1oc2ccc(Br)cc2cc1C(=O)NC1CCCCCC1	0	1	-3	-2	-5	9
CC(C)(C)c1ccc(-c2c(C#N)c(N)nc3c2CCCC3)s1	-32	2	-2	-11	-8	15
COc1ccccc1C(=O)NCC(=O)N/N=C/c1cc(Br)ccc1OCc1ccccc1	-18	5	-4	-10	49*	33
O=C(O)c1cccc2c1C(=O)c1ccc(Cl)cc1S2(=O)=O	0	3	2	-6	7	39*
COc1ccc(-c2cc3nc(-c4ccccc4)cc(N4CCC(O)CC4)n3n2)cc1	-11	12	-5	2	49*	19
CC(C)c1ccccc1NC(=O)Nc1nc(C(N)Cc2ccc(C(F)(F)F)cc2)cs1 (stereo not drawn)	nt	38*	-8	nt	37	nt
COc1ccc(OCCNC(=O)c2ccc3nc(C)c(N(C)C(=O)CCc4ccccc4)n3c2)cc1	nt	1	-3	nt	3	nt
COc1ccccc1CCNC(=O)C(=O)NCCC1CCCCN1S(=O)(=O)c1ccccc1 (stereo not drawn)	-2	0	-6	-31	8	60*
Cc1ccc(CNC(=O)c2cccc3c2C(=O)c2ccc(N4CCCCC4)cc2S3(=O)=O)cc1	27	47*	-5	10	71*	3
Cc1ccc(C(=O)NC2CCCCN(C)C2=O)c(C)c1 (stereo not drawn)	nt	0	-7	nt	14	nt
OC(c1ccccc1)c1nc(-c2cncnc2)cs1 (stereo not drawn)	nt	0	-7	nt	1	nt
CCCCN1C(=O)/C(=C/C=C2\N(C)c3ccccc3C2(C)C)SC1=S	51*	nt	nt	32	nt	1
CCn1nccc1NC(=O)c1csc([C@@H]2C[C@H](O)[C@@H](CO)O2)n1	nt	0	-2	nt	-6	nt
CC1CCN(C(=O)COC(=O)c2ccc([N+](=O)[O-])o2)CC1	-5	2	-7	-3	-6	42*
